The text below walks through data of publication PMC10760106 (bioRxiv, 2023).

The subject of series [1] is HiBiT F3 in ARPE-19 cells. As to the kind of experiment: non-HTS extracellular/intracellular HiBiT F3 assay. As to conditions: for HiBiT F3 secretion (extracellular) / intracellular HiBiT F3 levels: dose-responsive, ARPE-19. In kind it is cell-based, human. The gist of the method:
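HiBiT F3 ARPE-19 cells were plated at 200,000 cells/mL, and test compound in medium was added the next day. Treatment lasted 72 h or 1 week, with medium and compound renewed after 96 h for 1-week wells. For intracellular signal, cells were washed in HBSS and lysed 5 min with shaking in lytic buffer containing LgBiT (1:100) and substrate (1:50). Luminescence was read on 40 μL of lysate.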
Background: With HiBiT, luminescence reflects the tagged protein that the partner subunit can reach.

The subject of series [2] is HiBiT F3 ARPE-19 cells (fibulin-3 production). As to the kind of experiment: HTS whole-well HiBiT F3 assay. In kind it is cell-based, human. The following applies: 0.2 nM – 50 μM, 24 h. The gist of the method:
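Genome-edited heterogeneous ARPE-19 cells (2xFLAG-VS-HiBiT inserted after Ser16 of F3) were seeded at ~5,000 cells/well in 384-well plates and grown 24 h at 37°C. Medium was exchanged, and test compound in 0.1% DMSO was applied for 24 h. Plates were cooled 20 min at RT, then received a lytic buffer master mix with LgBiT (1:100) and lytic substrate (1:50). After 5 min shaking, whole-well luminescence was read.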

The subject of another series is HiBiT F3 ARPE-19 cells. As to the kind of experiment: Cell Titer Glo 2.0 viability counter screen. It is filed as cell-based, human. As to conditions: 1.66 and 5 μM, 48 h. On the technique in general: Cellular ATP, detected with luciferase, serves as a proxy for viable cell number.
The next series relates to ARPE-19 cells. As to the kind of experiment: lactate dehydrogenase. In kind it is cell-based, human. Summed up:
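Test compound was applied to ARPE-19 cells for 72 h or 1 week. Media were spun at 1,000 RPM for 5 min. In technical triplicate, 50 μL of cleared medium was mixed with an equal volume of LDH reaction buffer for 30 min at 37°C. DMSO-treated medium served as control, and lysis buffer-treated cells served as positive control.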

The subject of series [3] is HiBiT F3 in primary human dermal fibroblasts. As to the kind of experiment: HiBiT F3 assay in primary dermal fibroblasts. In kind it is cell-based. The following applies: 72 h, dose-responsive.
Series [4] deals with HiBiT mouse F3 in NIH-3T3 cells. As to the kind of experiment: HiBiT F3 assay in NIH-3T3 fibroblasts. It is filed as cell-based. The following applies: NIH-3T3 mouse cells, 72 h.
Series [5] concerns HiBiT F5 in ARPE-19 cells. As to the kind of experiment: HiBiT fibulin-5. It is filed as cell-based, human.
Series [6] deals with TCF-dependent Wnt signaling in HiBiT F3 ARPE-19 cells. As to the kind of experiment: 7xTCF reporter. The following applies: 1 μM, one week, 7TFP cells. It is filed as cell-based, human.
Series [7] concerns secreted proteome of HiBiT ARPE-19 cells. As to the kind of experiment: secreted proteome visualization and mass spectrometry. In kind it is cell-based, human.
The subject of series [8] is transcriptome of HiBiT F3 ARPE-19 cells. As to the kind of experiment: bulk RNAseq. It is filed as cell-based, human. As to conditions: 1 μM, 1 week. The gist of the method:
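The next day, 1 μM test compound or DMSO (1:1000) was added, with a media change at 96 h. Total RNA was extracted 7 days after treatment start and stored at −80°C. PCR-amplified libraries were bead-purified and quality-checked on a Bioanalyzer before sequencing.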

Series [9] concerns HiBiT WT F3 and HiBiT R345W F3 ARPE-19 cells. As to the kind of experiment: extracellular HiBiT assay on transwells, WT and R345W F3. It is filed as cell-based, human. As to conditions: 1 μM, 1 week, serum-free. Summed up: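 Cells carried HiBiT-tagged WT or R345W F3 in ARPE-19, with R345W made by knock-in in clonal cells. They were seeded on polyester transwells (~100,000/well for 12-well, ~30,000/well for 24-well) and switched to serum-free medium the next day, with changes every 3–4 days. After 1 week, cells were treated 1 week with 1 μM test compound or 0.1% DMSO in serum-free medium. Apical and basal media were then assayed for extracellular HiBiT luminescence.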

Another series has as its system MMP2. As to the kind of experiment: MMP2 zymography. It is filed as cell-based, human. The following applies: 1 μM, 1 week, HiBiT WT F3 and R345W F3 cells. The gist of the method: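 HiBiT WT or R345W F3 ARPE-19 cells were grown on polyester transwells in serum-free medium for 1 week, then treated 1 week with 1 μM test compound or 0.1% DMSO. Apical and basal media went in non-reducing SDS buffer onto 10% gelatin gels (140 V, 90 min). Gels were renatured 30 min at RT, developed 30 min at RT, then overnight at 37°C in fresh developing buffer. Coomassie R-250 staining and densitometry followed.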

Series [10] in a line: CHIR PK experiment with LC-MS/MS. In kind it is in vivo, mouse. Summed up:
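C57BL/6J mice (three per time point, at least one male and one female) received 25 mg/kg i.p. of test compound. It was given as 5 mg/mL in 2% DMSO/5.7% Captisol in PBS. Tissues were collected at 0, 30, 180, 360, 960 and 1440 min under isoflurane, and retina and liver were homogenized in PBS. […] Eye level was estimated from a vitreous volume of ~4.4 μL.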

For series [11], the system named is BLamD in R345W+/+ knockin mice. As to the kind of experiment: basal laminar deposit. As to conditions: treated mice (30/720 FOV), 25 mg/kg i.p., 1 mo; untreated 14.205%. In kind it is in vivo, mouse.
The conditions of series [12]: preclinical neurological disorder studies; ref [61]; cited from earlier work.
Where [13] appears, read: both, C57BL/6J, mouse, eye, ip, 25 mg/kg.
Where [14] appears, read: both, C57BL/6J, mouse, liver, ip, 25 mg/kg.
Setting [15] is: both, C57BL/6J, mouse, plasma, ip, 25 mg/kg.
Where [16] appears, read: both, C57BL/6J, mouse, retina, ip, 25 mg/kg.

On to `[Cl-].[Li+]` [LiCl, lithium chloride], for which, in series [1] (72 h), the “HiBiT F3 secretion (extracellular)” value is listed as “significantly reduced” and the “intracellular HiBiT F3 levels” value is “significantly reduced”.

Consider `CN1CCN(S(=O)(=O)c2ccc(-c3cnc(N)c(C(=O)Nc4cccnc4)n3)cc2)CC1` [AZD2858], for which, in series [2], the “dose-response confirmation of HiBiT F3 reduction” value is listed as “demonstrated dose-responsiveness”. Further, in the series on HiBiT F3 ARPE-19 cells, the cytotoxicity profile entry is on record as “favorable cytotoxicity profiles”.

6-bromoindirubin-3-oxime [BIO]: in series [1] (72 h), the “HiBiT F3 secretion (extracellular)” value is on record as “significantly reduced” and the “intracellular HiBiT F3 levels” value was “significantly reduced”.

A word on the Cmax: it is the maximum level reached in the sampled fluid or tissue. The Tmax is the time from dosing to the highest level. In general, half-life refers to how long it takes for the measured level to halve. A low value points to rapid decline. Broadly, the MRT is the average time that molecules of a dose stay in the body. The AUC(0-t) is the area under the concentration-time curve up to a stated or last time point. Broadly, the CL/F is the apparent clearance, not corrected for the fraction that reaches the circulation. With `Cc1c[nH]c(-c2cnc(NCCNc3ccc(C#N)cn3)nc2-c2ccc(Cl)cc2Cl)n1` [CHIR99021], the “reduction of F3 secretion” value in series [1] (1 μM, one week) is listed as 49.9 ± 7.0%. Also, the “reduction of HiBiT F3 secretion” value in series [1] (10 μM, 72 h) is “up to 76%”. In addition, in series [1] (72 h), the “HiBiT F3 secretion (extracellular)” value was “significantly reduced” and the “intracellular HiBiT F3 levels” value was “significantly reduced”. For the same compound, the “toxicity by LDH release” value in the series with ARPE-19 cells (72 h) is “non-toxic”. For the same compound, the “cell death by LDH release” value in the series on ARPE-19 cells (prolonged low level, one week) is on record as “does not increase cell death”. For the same compound, in series [3], the “intracellular HiBiT F3” value is reported as “significantly reduced” and the “secreted HiBiT F3” value was “significantly reduced”. For the same compound, the F3 production result in [4] was “reduced F3 production”. Besides, the “secreted F5” value in series [5] (72 h, all concentrations used) is reported as “dose-responsive reduction”. Besides, the F5 secretion result in series [5] (week-long treatment, only at 1 and 10 μM) is on record as “significantly reduced”. The “TCF activation (FLuc)” value in [6] is “without triggering TCF activation”. Besides, in series [7] (10 μM), the “total protein secretion (SDS-PAGE of concentrated media)” value is listed as “clear increase”. Besides, the “banding pattern or intensity of secreted protein” value in series [7] (0.1 or 1 μM) is recorded as “relatively little detectable change”. Also, in series [8], the “PEDF (SERPINF1) in proteomics and RNAseq datasets” value is “significantly upregulated”; the “transcripts of TYR and TYRP1” value was “significantly upregulated”. Moreover, the “apically and basally secreted HiBiT WT F3 and HiBiT R345W F3” value in series [9] is listed as “significantly reduced”. For the same compound, in the series on MMP2, the “reduction of MMP2 levels in apical media” value is 16-17% and the “reduction of MMP2 levels in basal media” value is listed as 29-31%. The “estimated peak concentration of CHIR in the eye” value in [10] (after 30 min, 25 mg/kg i.p., based on vitreous volume ~4.4 μL) was ~ 1.3 μM. Further, in [10] (setting [13]), the concentration at 3 h was roughly 1100 nM, the concentration at 6 h was determined as 364 nM and the concentration at 24 h is 151 nM. Also, in series [10] (setting [14]), the peak level (Cmax) was 33300 ng/g, the Tmax was 0.5 h, the concentration at 30 min came to 33300 ng/g and the concentration at 180 min was 4680 ng/g. In [10] (setting [14]), the concentration at 360 min came to 1160 ng/g, the concentration at 960 min was found to be 6.1 ng/g, the concentration at 1440 min is 5.2 ng/g and the half-life was 2 h. Besides, in series [10] (both, C57BL/6J, mouse, liver, ip, 25 mg/kg, MRT, 25 mpk IP), the MRT was 1.57 h. In series [10] (setting [15]), the AUC(0-t) was 15500 ng·h/mL, the apparent clearance CL/F is 27 mL/min/kg, the maximum concentration (Cmax) amounted to 9250 ng/mL and the Tmax was 0.5 h. Moreover, in series [10] (setting [15]), the concentration at 30 min is 9250 ng/mL, the concentration at 180 min worked out at 490 ng/mL, the concentration at 360 min came out at 41 ng/mL and the concentration at 960 min turned out to be 0.3 ng/mL. In series [10] (setting [15]), the concentration at 1440 min was 0.4 ng/mL and the half-life amounted to 1.97 h. Further, the MRT in series [10] (both, C57BL/6J, mouse, plasma, ip, 25 mg/kg, MRT, 25 mpk IP) is 0.817 h. In addition, in series [10] (setting [16]), the Cmax was 527 ng/g, the Tmax was 0.5 h, the concentration at 30 min was 527 ng/g and the concentration at 180 min turned out to be 434 ng/g. In series [10] (setting [16]), this compound gave a concentration at 360 min of 148 ng/g, a concentration at 960 min of 41 ng/g, a concentration at 1440 min of 61 ng/g and a half-life of 6.75 h. The MRT in series [10] (both, C57BL/6J, mouse, retina, ip, 25 mg/kg, MRT, 25 mpk IP) was 6.05 h. The AUClast in [10] (liver, 25 mpk IP, mouse) is reported as 4,231,688 ± 272,680 min*ng/g. For the same compound, in series [10] (plasma, 25 mpk IP, mouse), the Vz_F is 4.586 L/kg. Also, in series [10] (retina, 25 mpk IP, mouse), the AUClast was 213,348 ± 17,725 min*ng/g. Further, the MRT in series [10] (retina, 25 mpk IP, mouse, 25 mg/kg) worked out at 6.03 h. The “FOVs containing deposits (BLamDs)” value in [11] came out at 4.167%. The blood-brain barrier crossing entry in series [12] is given as “can cross the blood-brain barrier”.

In the case of `Cc1cnc(-c2cnc(NCCNc3ccc(C#N)cn3)nc2-c2ccc(Cl)cc2Cl)[nH]1.Cl.Cl.Cl` [CHIR trihydrochloride], the Tmax turned out to be 0.5 h in series [10] (liver, 25 mpk IP, mouse); 0.5 h in [10] (plasma, 25 mpk IP, mouse); 0.5 h in [10] (retina, 25 mpk IP, mouse).
